Source: the RNAGym collection of RNA variant scans (doi:10.1126/science.aae0568)
This sample holds only a part of the variants without activity.

B1: tRNA (parent)
chain: GUUCCGUUGGCGUAAUGGUAACGCGUCUCCCUCCUAAGGAGAAGACUGCGGGUUCGAGUCCCGUACGGAACG

Variants of: B1
Assay: yeast fitness relative to wild type (ratio to wild type); higher = fitter; tRNA-Arg(CCU), competitive growth, 37 C, YPD
Summary of the method: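 Variants of the tRNA-Arg(CCU) gene, chemically synthesised with a 3% per-site mutation rate at 69 sites, were placed at the native genomic locus in Saccharomyces cerevisiae. The pooled strains were competed in YPD at 37°C for 24 hours in six parallel replicates. Gene amplicons from the start population and from each end population were read by 100-nucleotide paired-end sequencing. Darwinian fitness relative to wild type came from changes in genotype frequencies; genotypes needed ≥ 100 starting reads, and estimates < 0.5 were set to 0.5.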

Point of comparison: C27G C31G C46A, yeast fitness 0.932. Against it:
- C27U A45C U64G — lower, 0.584
- C27G C31U C34G A37G G44A — lower, ≤ 0.5
- C27G C33G A57C — lower, ≤ 0.5
- C27G C49U C55G — lower, ≤ 0.5
- C27U C29A G38C A57G C61U — lower, ≤ 0.5
- C27A G41C — higher, 1.18
- C27U C31U U53C — lower, 0.678
- C27G A37G C66U — lower, 0.538
- C27U A43U C55G — lower, 0.544
- C27U C31U C60G — lower, 0.581
- C27U A40G G44A C55U A69U — lower, ≤ 0.5
- C27G G50C — lower, ≤ 0.5
- C27U C29A C49A — lower, ≤ 0.5
- C27G A65U C66G — lower, ≤ 0.5
- C27U A40C G58A — lower, 0.626
- C27A U32G G51A G56C — lower, ≤ 0.5
- C27A C31A G52A G58C C62A — lower, ≤ 0.5
- C27G A57U C62U — lower, 0.62
- C27U A36C U54A C62U — lower, ≤ 0.5
- C27G C33G G41A — lower, ≤ 0.5
- C27A C30G G41C C61G C62U C66U A69U — lower, ≤ 0.5
- C27U A42U C62U A65C G67A — lower, ≤ 0.5
- C27A C46A G63A — lower, 0.714
- C27U A37G G41A G50C — lower, 0.649
- C27A U28A G41A G48A A65G — lower, ≤ 0.5
- C27A C31G A42C C61G — lower, ≤ 0.5
- C27G C30U U32C G51C — lower, 0.603
- C27A A45G G48C — lower, ≤ 0.5
- C27A G39A A57G G68A — lower, ≤ 0.5
- C27G C30U C66U — lower, ≤ 0.5
- C27A C34G A42G G50A — lower, ≤ 0.5
- C27U C31A U35G C55G — lower, ≤ 0.5
- C27A U64G — lower, 0.65
- C27A U64A — lower, 0.748
- C27U A45C G63A — lower, 0.68
- C27U A37G G38C A43C C62G — lower, 0.508
- C27G U35A — lower, 0.636
- C27A U28C C29G A70G — lower, ≤ 0.5
- C27U A37C A40U A43U C66U — lower, 0.583
- C27U A37U A65U — lower, 0.591
- C27U A45U — higher, 1.02
- C27U A45C — higher, 0.947
- C27G A36U G39C — lower, 0.526
- C27G A37C G39A A45C A65U — lower, ≤ 0.5
- C27U A40C C46U — lower, 0.661
- C27U C31U U35C A36U C55A C66G — lower, 0.777
- C27A U35A — lower, 0.662
- C27A U35C — lower, 0.735
- C27U A69U — higher, 1.02
- C27G A42C C49G C61G — lower, 0.669
- C27G A36G G67U — lower, ≤ 0.5
- C27A C34G A40G — lower, 0.666
- C27A G38U A45G G48C — lower, ≤ 0.5
- C27G C31G G63U — lower, ≤ 0.5
- C27G C31U C34G A37G A65C — lower, ≤ 0.5
- C27G A40G C62U A65U — lower, ≤ 0.5
- C27U A37U C49U — lower, 0.549
- C27A C30G G41C — lower, ≤ 0.5
- C27G A57G U59G — lower, ≤ 0.5
- C27A A57G G63A — lower, 0.551
- C27G G50A G56C — lower, ≤ 0.5
- C27G A45G G48A C66U — lower, ≤ 0.5
- C27A C31U A43G C61U A65C — lower, 0.501
- C27G C30G A40G C49A — lower, 0.571
- C27A C46A C66U — lower, 0.704
- C27G U54C C62U — lower, 0.552
- C27A U54C C66A — lower, ≤ 0.5
- C27G G39A — lower, 0.615
- C27G A37U C49G — lower, ≤ 0.5
- C27A A42C G68C — lower, ≤ 0.5
- C27A C29G — lower, 0.702
- C27U — higher, 0.995
- C27G — lower, 0.644
- C27A C46U G67A — lower, 0.699
- C27G C34G A45G G51C A70G — lower, ≤ 0.5
- C27G C30U A65U A70U — lower, 0.594
- C27G G48A U59G — lower, ≤ 0.5
- C27A C61A G67C — lower, ≤ 0.5
- C27G C30G C49U C62U G67A — lower, ≤ 0.5
- C27U A42G — lower, 0.695
- C27U A36U A69C A70U — lower, ≤ 0.5
- C27A C60U A69G — lower, ≤ 0.5
- C27A A40G A69U — lower, 0.582
